These results are taken from ChEMBL document CHEMBL4024792, “(N-Hydroxycarbonylbenylamino)quinolines as Selective Histone Deacetylase 6 Inhibitors Suppress Growth of Multiple Myeloma in Vitro and in Vivo” (J Med Chem, 2018).

The target in data set [1] is T1, NAD-dependent protein deacetylase sirtuin-1 (Homo sapiens, UniProt Q96EB6).
T1 sequence (Q96EB6 whole entry): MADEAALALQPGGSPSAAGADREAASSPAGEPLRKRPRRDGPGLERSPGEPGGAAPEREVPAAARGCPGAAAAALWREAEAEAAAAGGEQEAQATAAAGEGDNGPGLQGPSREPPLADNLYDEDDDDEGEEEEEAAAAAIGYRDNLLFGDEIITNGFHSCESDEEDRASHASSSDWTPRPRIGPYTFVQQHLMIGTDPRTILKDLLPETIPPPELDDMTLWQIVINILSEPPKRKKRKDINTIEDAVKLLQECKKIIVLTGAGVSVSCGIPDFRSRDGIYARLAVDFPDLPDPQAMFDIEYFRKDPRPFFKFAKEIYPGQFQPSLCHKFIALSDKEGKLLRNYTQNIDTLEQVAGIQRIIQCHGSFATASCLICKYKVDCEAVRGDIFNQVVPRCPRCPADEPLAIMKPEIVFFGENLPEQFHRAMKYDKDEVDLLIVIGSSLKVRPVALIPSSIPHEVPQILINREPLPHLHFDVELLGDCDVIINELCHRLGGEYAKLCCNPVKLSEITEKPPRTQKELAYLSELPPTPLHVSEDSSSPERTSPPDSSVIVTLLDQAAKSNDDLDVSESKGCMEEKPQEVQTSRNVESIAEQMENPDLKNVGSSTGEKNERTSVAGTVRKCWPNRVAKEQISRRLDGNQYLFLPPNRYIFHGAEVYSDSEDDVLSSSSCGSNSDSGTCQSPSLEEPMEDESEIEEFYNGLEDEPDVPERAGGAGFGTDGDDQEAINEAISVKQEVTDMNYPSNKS
The data set can be described thus: Inhibition of recombinant human N-terminal His-tagged SIRT1 (1 to 747 end residues) expressed in Escherichia coli using Ac-RHK-K(Ac)-AMC as substrate after 30 mins in presence of NAD+ by fluorescence assay.

Data set [2] addresses Histone deacetylase 5 (Homo sapiens, UniProt Q9UQL6). Kind of data set: Inhibition of recombinant human C-terminal His-tagged HDAC5 (656 to 1122 residues) expressed in insect cells using Boc-K(Ac)-AMC as substrate after 60 mins by fluorescence assay.
The target in data set [3] is T2, Polyamine deacetylase HDAC10 (Homo sapiens, UniProt Q969S8).
T2 sequence (Q969S8 whole entry): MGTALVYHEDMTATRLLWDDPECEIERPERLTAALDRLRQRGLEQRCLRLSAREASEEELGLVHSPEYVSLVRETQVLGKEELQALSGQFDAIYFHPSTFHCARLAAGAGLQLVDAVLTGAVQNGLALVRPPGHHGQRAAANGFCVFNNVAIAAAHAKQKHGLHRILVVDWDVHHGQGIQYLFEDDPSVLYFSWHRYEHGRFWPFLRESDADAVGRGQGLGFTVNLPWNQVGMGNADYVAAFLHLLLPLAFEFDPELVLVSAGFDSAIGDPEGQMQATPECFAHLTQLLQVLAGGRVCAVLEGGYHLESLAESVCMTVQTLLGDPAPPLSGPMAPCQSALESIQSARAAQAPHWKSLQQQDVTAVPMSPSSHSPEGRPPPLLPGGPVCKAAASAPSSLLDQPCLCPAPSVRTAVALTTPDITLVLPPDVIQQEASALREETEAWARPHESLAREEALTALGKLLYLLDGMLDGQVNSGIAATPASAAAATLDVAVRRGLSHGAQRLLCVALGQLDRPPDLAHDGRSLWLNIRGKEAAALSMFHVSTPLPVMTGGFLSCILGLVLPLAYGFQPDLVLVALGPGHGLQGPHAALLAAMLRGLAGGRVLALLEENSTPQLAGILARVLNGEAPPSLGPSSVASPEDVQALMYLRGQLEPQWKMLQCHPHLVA
The data set can be described thus: Inhibition of human HDAC10 using RHKKAc as substrate.

Data set [4] is described as follows: Antiproliferative activity against human HS5 cells after 48 hrs by SRB assay. The format is cell-based. In outline: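 Cells were exposed to test compounds at the indicated concentrations for 48 h. They were then fixed with 10% trichloroacetic acid, stained 30 min with 0.4% SRB in 1% AcOH, and washed with 1% AcOH. Bound dye was solubilized in 10 mM Tris base and OD read at 510 nm. Lines cultured in RPMI 1640 with 20% FBS and penicillin/streptomycin, 37°C, 5% CO2.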

Molecules are shown by their SMILES.

Histone deacetylase 5, sequence (Q9UQL6 whole entry, the tested form may be a part): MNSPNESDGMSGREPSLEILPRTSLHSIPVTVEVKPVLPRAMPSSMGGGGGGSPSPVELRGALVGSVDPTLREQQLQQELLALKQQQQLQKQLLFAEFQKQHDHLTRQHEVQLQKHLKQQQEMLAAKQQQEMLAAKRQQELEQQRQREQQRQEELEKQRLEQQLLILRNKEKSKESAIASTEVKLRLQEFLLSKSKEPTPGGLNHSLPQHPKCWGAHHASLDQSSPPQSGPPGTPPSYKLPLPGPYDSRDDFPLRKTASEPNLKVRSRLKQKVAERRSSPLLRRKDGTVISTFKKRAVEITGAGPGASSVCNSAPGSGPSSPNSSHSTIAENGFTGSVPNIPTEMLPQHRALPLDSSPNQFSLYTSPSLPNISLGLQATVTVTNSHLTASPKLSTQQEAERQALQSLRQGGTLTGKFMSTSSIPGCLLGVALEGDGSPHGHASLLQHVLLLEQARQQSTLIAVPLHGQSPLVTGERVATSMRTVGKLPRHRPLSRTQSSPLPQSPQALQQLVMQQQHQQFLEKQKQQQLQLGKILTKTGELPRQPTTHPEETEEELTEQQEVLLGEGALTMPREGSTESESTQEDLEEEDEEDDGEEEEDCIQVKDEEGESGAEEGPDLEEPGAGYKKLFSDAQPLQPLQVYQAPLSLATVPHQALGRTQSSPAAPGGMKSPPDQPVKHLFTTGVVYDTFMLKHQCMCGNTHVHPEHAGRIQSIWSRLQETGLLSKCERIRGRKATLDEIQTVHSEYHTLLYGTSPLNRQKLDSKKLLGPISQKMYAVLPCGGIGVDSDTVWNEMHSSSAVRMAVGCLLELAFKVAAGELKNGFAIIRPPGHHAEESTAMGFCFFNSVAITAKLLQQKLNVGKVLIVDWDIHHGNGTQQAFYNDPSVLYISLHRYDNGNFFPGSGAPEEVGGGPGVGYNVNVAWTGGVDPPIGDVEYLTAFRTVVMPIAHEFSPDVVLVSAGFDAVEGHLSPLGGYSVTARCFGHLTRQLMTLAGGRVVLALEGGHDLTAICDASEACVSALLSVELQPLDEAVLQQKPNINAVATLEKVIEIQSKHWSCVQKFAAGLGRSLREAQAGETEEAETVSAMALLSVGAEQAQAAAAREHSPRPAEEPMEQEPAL

As to `O=C(NO)c1ccc(CNc2cccc3ncccc23)cc1`, the IC50 in data set [1] is more than 20 µM; in data set [2], 2.25 µM; in data set [3] it was 1.26 µM. The molecule further came in with a GI50 at 48 h in data set [4] of more than 100 µM.
Take `O=C(NO)c1ccc(CNc2cccc3cccnc23)cc1`: the IC50 in data set [1] is more than 20 µM; in data set [2], 3.11 µM; in data set [3] it was 9.79 µM. The molecule further showed a GI50 at 48 h in data set [4] of more than 100 µM.
